We go through 15 compounds from ChEMBL document CHEMBL4033696, “Repurposing of Proton Pump Inhibitors as first identified small molecule inhibitors of endo-β-N-acetylglucosaminidase (ENGase) for the treatment of NGLY1 deficiency, a rare genetic disease” (Bioorg Med Chem Lett, 2017).

As a reminder, the IC50 is the concentration that gives 50% inhibition.

Test [1] addresses T1, Cytosolic endo-beta-N-acetylglucosaminidase (Homo sapiens, UniProt Q8NFI3).
T1 sequence (Q8NFI3 whole entry): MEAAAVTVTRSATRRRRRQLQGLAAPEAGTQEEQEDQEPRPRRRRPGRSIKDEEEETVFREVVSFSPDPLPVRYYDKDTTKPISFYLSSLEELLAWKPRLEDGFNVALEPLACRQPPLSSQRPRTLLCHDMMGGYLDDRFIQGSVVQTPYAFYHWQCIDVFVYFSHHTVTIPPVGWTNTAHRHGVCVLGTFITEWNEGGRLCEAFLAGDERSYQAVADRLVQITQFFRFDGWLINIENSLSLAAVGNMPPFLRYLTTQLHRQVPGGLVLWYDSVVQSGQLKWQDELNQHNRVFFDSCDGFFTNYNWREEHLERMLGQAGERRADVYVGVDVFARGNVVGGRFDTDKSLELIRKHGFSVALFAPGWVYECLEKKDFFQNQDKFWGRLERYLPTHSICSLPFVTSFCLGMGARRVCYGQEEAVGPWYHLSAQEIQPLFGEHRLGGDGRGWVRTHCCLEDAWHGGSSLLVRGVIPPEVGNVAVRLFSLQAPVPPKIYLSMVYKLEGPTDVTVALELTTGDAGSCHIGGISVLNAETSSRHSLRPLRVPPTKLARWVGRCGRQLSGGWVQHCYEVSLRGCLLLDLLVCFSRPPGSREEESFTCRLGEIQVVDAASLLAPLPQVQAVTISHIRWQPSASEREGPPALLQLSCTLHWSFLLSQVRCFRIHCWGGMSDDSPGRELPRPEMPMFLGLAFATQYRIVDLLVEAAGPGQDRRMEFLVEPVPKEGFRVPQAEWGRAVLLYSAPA
Description: (§1) Inhibition of recombinant human C-MYC/DDK-tagged ENGase expressed in HEK293T cells using heat inactivated bovine ribonuclease B as substrate pretreated for 15 mins followed by substrate addition after 90 mins by SDS-PAGE analysis. Details: species or system HEK-293T. In outline: (§2)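 Electrophoretic mobility shift assay: recombinant human ENGase with ribonuclease B and inhibitor at various concentrations, heat-inactivated, run on 12% SDS-PAGE, Coomassie R-250 staining, band densitometry. IC50 came either from 8-dose curves in three independent experiments or was estimated from four concentrations in two independent experiments.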

The target in test [2] is T2, Cytosolic endo-beta-N-acetylglucosaminidase (Homo sapiens) (UniProt Q8NFI3).
T2 sequence (whole entry): T1 sequence (Q8NFI3 whole entry)
Description: Inhibition of recombinant human C-MYC/DDK-tagged ENGase expressed in HEK293T cells at 100 uM using heat inactivated bovine ribonuclease B as substrate pretreated for 15 mins followed by substrate addition after 90 mins by SDS-PAGE analysis. As to conditions: HEK-293T. In outline: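 Recombinant human ENGase incubated with ribonuclease B substrate and test compound at 100 μM as a single-concentration screen. Reactions were then heat-inactivated and resolved on 12% SDS-PAGE as an electrophoretic mobility shift assay. Bands were stained with Coomassie blue R-250 and quantified by densitometry.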

Test [3] concerns the target T2, Cytosolic endo-beta-N-acetylglucosaminidase (Homo sapiens). The description is as §1. The following applies: HEK-293T. In outline:
as §2

Molecules are shown by their SMILES. The source made the active and inactive calls. The rule behind the calls is not given here. Residues, ends and D or L forms follow the SMILES beside them. *: point of attachment. Cbz = O=C(OCc1ccccc1)*

`COCCCOc1ccnc(C[S+]([O-])c2nc3ccccc3[nH]2)c1C` (stereo not given) [RABEPRAZOLE]: the IC50 in test [1] stood at 4.47 µM.

In the case of `Cc1c(OCC(F)(F)F)ccnc1C[S+]([O-])c1nc2ccccc2[nH]1` (stereo not given) [LANSOPRAZOLE], the IC50 in test [1] is 24.4 µM.

For the compound `Cc1c(OCC(F)(F)F)ccnc1C[S@@+]([O-])c1nc2ccccc2[nH]1` [DEXLANSOPRAZOLE], in test [1], the IC50 came out at 25 µM.

As for `COc1ccc2[nH]c([S+]([O-])Cc3ncc(C)c(OC)c3C)nc2c1` (stereo not given) [OMEPRAZOLE], the IC50 in test [1] came to 25 µM.

As to `Clc1cccc(Cl)c1NC1=NCCN1`, in test [2], the inhibition entry is “inactive”.

As to `COc1ccc2[nH]c([S+]([O-])Cc3ncc(C)c(OC)c3C)nc2n1` (stereo not given) [TENATOPRAZOLE], the IC50 in test [1] turned out to be 20 µM.

As to `COc1ccnc(C[S+]([O-])c2nc3cc(OC(F)F)ccc3[nH]2)c1OC` (stereo not given), the inhibition entry in test [3] is “inactive”.

`CC(C)C[C@H](NC(=O)CNC(=O)c1cc(Cl)ccc1Cl)B(O)O`: the inhibition result in test [2] was “inactive”.

Turning to `CCNC1=N[C@H]2[C@H](O)[C@@H](O)[C@H](CO)O[C@H]2S1`, the inhibition result in test [2] was “inactive”.

For the compound `CC(C)C[C@@H](C=O)NC(=O)[C@H](CC(C)C)NC(=O)[C@H](CC(C)C)NC(=O)OCc1ccccc1` (Cbz-Leu-Leu-Leu-aldehyde), in test [2], the inhibition entry was “inactive”.

On to `CC(=O)Nc1nnc(S(N)(=O)=O)s1`, for which the inhibition entry in test [2] was “inactive”.

In the case of `COc1ccc2[nH]c([S@@+]([O-])Cc3ncc(C)c(OC)c3C)nc2c1`, in test [3], the inhibition result is “inactive”.

Regarding `CN1CCc2nc(C(=O)N[C@@H]3C[C@@H](C(=O)N(C)C)CC[C@@H]3NC(=O)C(=O)Nc3ccc(Cl)cn3)sc2C1`, in test [2], the inhibition entry was “inactive”.

On to `CNCC[C@@H](Oc1ccccc1C)c1ccccc1`, for which the inhibition entry in test [2] was “inactive”.

Regarding `N=C(N)NC(=O)Cc1c(Cl)cccc1Cl`, the inhibition result in test [2] is “inactive”.
